Assay [1] has as its system Plasmodium falciparum. The assay is described as follows: Inhibition of His-tagged Plasmodium falciparum Sir2 expressed in Escherichia coli at t500 uM preincubated 5 min before substrate assay mixture addition by FRET assay. The method, boiled down: (§1)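 Recombinant C-terminal His-tagged PfSir2 from E. coli BL21(DE3), Ni-NTA purified. Enzyme preincubated with inhibitor 5 min, then added to mix of 5 mM Tris-HCl pH 8.0, trichostatin A and trypsin with acetyl-lysine EDANS–DABCYL peptide. Deacetylation allows trypsin cleavage and a rise in fluorescence. Read at 37 °C on a spectrofluorimeter.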

Assay [2] can be described thus: Inhibition of His-tagged Plasmodium falciparum Sir2 expressed in Escherichia coli preincubated 5 min before substrate assay mixture addition by FRET assay. The method, boiled down: as §1
Assay [3] has as its target T1, NAD-dependent protein deacetylase sirtuin-1 (Homo sapiens) (UniProt Q96EB6).
T1 sequence (whole entry): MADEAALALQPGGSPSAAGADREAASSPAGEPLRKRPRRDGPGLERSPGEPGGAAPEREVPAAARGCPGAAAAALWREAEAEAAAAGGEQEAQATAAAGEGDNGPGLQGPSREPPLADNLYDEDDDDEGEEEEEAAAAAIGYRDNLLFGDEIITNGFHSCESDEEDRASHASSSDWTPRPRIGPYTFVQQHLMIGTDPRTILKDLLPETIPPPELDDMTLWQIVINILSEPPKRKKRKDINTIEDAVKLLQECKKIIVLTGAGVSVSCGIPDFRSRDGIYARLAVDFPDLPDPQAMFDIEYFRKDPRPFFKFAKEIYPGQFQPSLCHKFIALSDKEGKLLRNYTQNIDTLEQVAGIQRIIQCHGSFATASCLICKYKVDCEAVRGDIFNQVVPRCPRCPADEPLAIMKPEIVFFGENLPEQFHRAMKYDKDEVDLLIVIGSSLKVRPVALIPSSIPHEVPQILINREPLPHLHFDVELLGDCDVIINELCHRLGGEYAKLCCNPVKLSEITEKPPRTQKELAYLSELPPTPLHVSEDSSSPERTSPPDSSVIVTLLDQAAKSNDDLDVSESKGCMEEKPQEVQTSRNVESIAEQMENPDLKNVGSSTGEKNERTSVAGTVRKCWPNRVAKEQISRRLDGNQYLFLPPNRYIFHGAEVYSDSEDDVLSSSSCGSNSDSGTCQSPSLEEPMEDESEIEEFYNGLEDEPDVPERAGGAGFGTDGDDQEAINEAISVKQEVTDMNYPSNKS
Briefly: Inhibition of human Sirt1.

Assay [4] in a line: Competitive inhibition of His-tagged Plasmodium falciparum Sir2 expressed in Escherichia coli measured by primary plot of enzyme kinetics in presence of saturating acetylated peptide levels by FRET assay. A digest of the protocol: (§2)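 His-tagged PfSir2 from E. coli, coupled FRET assay (acetyl-lysine EDANS–DABCYL peptide, trypsin cleavage after deacetylation), 37 °C. Initial velocities measured with one substrate varied, the other fixed at saturating level, at several fixed inhibitor levels. Parameters from non-linear regression. Lineweaver–Burk plots, plus secondary slope and intercept plots versus [I], fit linearly or by second-order polynomial. Two independently purified enzyme batches.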

Assay [5] in a line: Competitive inhibition of His-tagged Plasmodium falciparum Sir2 expressed in Escherichia coli measured by secondary plot of slope versus inhibitor concentration in presence of saturating acetylated peptide levels by FRET assay. The method, boiled down:
as §2

Assay [6] can be described thus: Noncompetitive inhibition of His-tagged Plasmodium falciparum Sir2 expressed in Escherichia coli measured by secondary plot of intercept versus inhibitor concentration in presence of saturating NAD+ levels by FRET assay. A digest of the protocol:
as §2

Assay [7] can be described thus: Noncompetitive inhibition of His-tagged Plasmodium falciparum Sir2 expressed in Escherichia coli measured by primary plot of enzyme kinetics in presence of saturating NAD+ levels by FRET assay. The method, boiled down:
as §2

The nature of assay [8]: Noncompetitive inhibition of His-tagged Plasmodium falciparum Sir2 expressed in Escherichia coli measured by secondary plot of slope versus inhibitor concentration in presence of saturating NAD+ levels by FRET assay. The method, boiled down: as §2
Assay [9] relates to Plasmodium falciparum. The assay is described as follows: Antiplasmodial activity against Plasmodium falciparum 3D7 infected in human O+ erythrocytes assessed as inhibition of parasite growth in intraerythrocytic stage after 24 hrs by [3H]hypoxanthine incorporation assay. It counts as functional, organism-based. The method, boiled down: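 P. falciparum 3D7 grown in human O+ erythrocytes at 5% hematocrit, RPMI 1640 with 10% human serum. Compound in DMSO, twofold serial dilutions from 400 to 0.2 µM. Wells at 2% parasitemia and 2% hematocrit, 37 °C in candle jar. After 24 h, 1.0 µCi [3H]hypoxanthine added per well for another 12 h. Filter-harvested counts; IC50 by interpolation from log plot. Done twice in duplicate.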

Calls of active or inactive are those of the source. No cut-off for these calls is given here.

Take `CC(=O)O[C@H]1C[C@H](n2cc(C)c(=O)[nH]c2=O)O[C@@H]1Cn1cc(COC(=O)NCCCC[C@H](NC(=O)OC(C)(C)C)C(=O)OCc2ccccc2)nn1`: the inhibition entry in the assay with Plasmodium falciparum [1] is “inactive”.
On to `C#CCOC(=O)NCCCC[C@H](NC(=O)OC(C)(C)C)C(=O)O`, for which the inhibition entry in the assay on Plasmodium falciparum [1] was “inactive”.
One may read the IC50 as the concentration at which inhibition is half-maximal. In general, Ki refers to a dissociation constant, usually derived from enzyme kinetics or from competition with a known ligand. `COC(=O)[C@@H](NC(=O)[C@H](CCCCNC(=O)OCc1cn([C@@H]2O[C@H]([C@@H]3COC(C)(C)O3)[C@@H]3OC(C)(C)O[C@@H]32)nn1)NC(=O)[C@H](Cc1ccccc1)NC(=O)OC(C)(C)C)C(C)C`: in assay [2], the IC50 was determined as 34 µM. For the same compound, the “inhibition (qualitative call)” value in assay [3] is “Active”. Also, the inhibition constant Ki in [4] amounted to 58 µM; in [5], 62 µM; in assay [6], 125 µM; in [7], 122 µM; in [8], 90 µM.
As for `COC(=O)[C@@H](NC(=O)[C@H](CCCCNC(=O)OCc1cn([C@@H]2O[C@H](COC(C)=O)[C@H](OC(C)=O)[C@H](OC(C)=O)[C@H]2OC(C)=O)nn1)NC(=O)[C@H](Cc1ccccc1)NC(=O)OC(C)(C)C)C(C)C`, the half-maximal inhibitory concentration (IC50) in assay [2] was found to be 151 µM. In addition, the “inhibition (qualitative call)” value in assay [3] was “Active”. In addition, the Ki in assay [4] turned out to be 85 µM; in assay [5], 80 µM; in [6] it was 193 µM; in assay [7], 154 µM; in assay [8], 172 µM.
Consider `C#CCOC(=O)NCCCC[C@H](NC(=O)OC(C)(C)C)C(=O)N[C@H](C(=O)OC)C(C)C`, for which, in the assay with Plasmodium falciparum [1], the inhibition entry is “inactive”.
For the compound `COC(=O)[C@@H](NC(=O)[C@H](CCCCNC(=O)OCc1cn(C[C@H]2O[C@@H](n3cc(C)c(=O)[nH]c3=O)C[C@@H]2OC(C)=O)nn1)NC(=O)[C@H](Cc1ccccc1)NC(=O)OC(C)(C)C)C(C)C`, the IC50 in assay [2] is 33 µM. In [3], the “inhibition (qualitative call)” value was “Active”. In addition, the Ki in [4] amounted to 60 µM; in assay [5], 64 µM; in assay [6], 113 µM; in [7], 124 µM; in [8], 115 µM.
Take `COC(=O)[C@@H](NC(=O)[C@H](CCCCNC(=O)OCc1cn(C[C@H]2O[C@H](OC)[C@H](OC(C)=O)[C@@H](OC(C)=O)[C@@H]2OC(C)=O)nn1)NC(=O)[C@H](Cc1ccccc1)NC(=O)OC(C)(C)C)C(C)C`: the IC50 was 23 µM in [2] and 9.8 µM in the assay with Plasmodium falciparum [9]. The “inhibition (qualitative call)” value in assay [3] is “Active”. In addition, the Ki worked out at 60 µM in assay [4]; 60 µM in assay [5]; 119 µM in assay [6]; 134 µM in assay [7]; 90 µM in assay [8].

For the origin of these results see ChEMBL document CHEMBL1152686, “Development and characterization of lysine based tripeptide analogues as inhibitors of Sir2 activity” (Bioorg Med Chem, 2009).
